# Data from ChEMBL document CHEMBL4382192, “Discovery of a potent dual ALK and EGFR T790M inhibitor” (Eur J Med Chem, 2017).
# Tests used:
# [1] = molecular target: Tyrosine-protein kinase ABL2 (Homo sapiens) (UniProt P42684); experiment: Binding affinity to wild-type human ABL2 (A248 to G542 residues) expressed in bacterial expression system assessed as residual binding level at 1 uM by Kinomescan method relative to control
# How it was run: (§1)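 Kinome-wide selectivity panel run by the KINOMEscan method, with the test compound at a single concentration of 1 μM. Wild-type and mutant kinases were profiled in the same screen.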
# [2] = molecular target: Protein-tyrosine kinase 6 (Homo sapiens) (UniProt Q13882); experiment: Binding affinity to wild-type human partial length BRK (L166 to T451 residues) expressed in bacterial expression system assessed as residual binding level at 1 uM by Kinomescan method relative to control
# Protein-tyrosine kinase 6 (Homo sapiens), sequence (Q13882 whole entry, looked up, the tested form may be a part): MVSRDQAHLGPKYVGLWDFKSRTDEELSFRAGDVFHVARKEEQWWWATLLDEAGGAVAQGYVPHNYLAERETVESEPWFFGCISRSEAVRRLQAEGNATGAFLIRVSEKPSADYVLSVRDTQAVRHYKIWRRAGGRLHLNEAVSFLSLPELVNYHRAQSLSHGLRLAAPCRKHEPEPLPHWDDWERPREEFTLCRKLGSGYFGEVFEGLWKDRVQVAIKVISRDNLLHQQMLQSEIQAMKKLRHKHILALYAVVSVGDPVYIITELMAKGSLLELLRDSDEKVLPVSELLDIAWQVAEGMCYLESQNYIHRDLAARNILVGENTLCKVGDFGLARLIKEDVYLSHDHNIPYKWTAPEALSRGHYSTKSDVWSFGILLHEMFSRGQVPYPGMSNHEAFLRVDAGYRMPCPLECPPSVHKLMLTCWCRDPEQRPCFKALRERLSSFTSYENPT
# [3] = molecular target: Serine/threonine-protein kinase Chk1 (Homo sapiens) (UniProt O14757); experiment: Binding affinity to wild-type human partial length CHEK1 (M1 to G289 residues) expressed in bacterial expression system assessed as residual binding level at 1 uM by Kinomescan method relative to control
# [4] = molecular target: Dual specificity protein kinase CLK1 (Homo sapiens) (UniProt P49759); experiment: Binding affinity to wild-type human full length CLK1 (M1 to I484 residues) expressed in bacterial expression system assessed as residual binding level at 1 uM by Kinomescan method relative to control
# [5] = molecular target: Macrophage colony-stimulating factor 1 receptor (Homo sapiens) (UniProt P07333); experiment: Binding affinity to wild-type human partial length autoinhibited CSF1R (Y538 to S939 residues) expressed in mammalian expression system assessed as residual binding level at 1 uM by Kinomescan method relative to control
# [6] = molecular target: Discoidin domain-containing receptor 2 (Homo sapiens) (UniProt Q16832); experiment: Binding affinity to wild-type human partial length DDR2 (V555 to E855 residues) expressed in mammalian expression system assessed as residual binding level at 1 uM by Kinomescan method relative to control
# Discoidin domain-containing receptor 2 (Homo sapiens), sequence (Q16832 whole entry, the tested form may be a part): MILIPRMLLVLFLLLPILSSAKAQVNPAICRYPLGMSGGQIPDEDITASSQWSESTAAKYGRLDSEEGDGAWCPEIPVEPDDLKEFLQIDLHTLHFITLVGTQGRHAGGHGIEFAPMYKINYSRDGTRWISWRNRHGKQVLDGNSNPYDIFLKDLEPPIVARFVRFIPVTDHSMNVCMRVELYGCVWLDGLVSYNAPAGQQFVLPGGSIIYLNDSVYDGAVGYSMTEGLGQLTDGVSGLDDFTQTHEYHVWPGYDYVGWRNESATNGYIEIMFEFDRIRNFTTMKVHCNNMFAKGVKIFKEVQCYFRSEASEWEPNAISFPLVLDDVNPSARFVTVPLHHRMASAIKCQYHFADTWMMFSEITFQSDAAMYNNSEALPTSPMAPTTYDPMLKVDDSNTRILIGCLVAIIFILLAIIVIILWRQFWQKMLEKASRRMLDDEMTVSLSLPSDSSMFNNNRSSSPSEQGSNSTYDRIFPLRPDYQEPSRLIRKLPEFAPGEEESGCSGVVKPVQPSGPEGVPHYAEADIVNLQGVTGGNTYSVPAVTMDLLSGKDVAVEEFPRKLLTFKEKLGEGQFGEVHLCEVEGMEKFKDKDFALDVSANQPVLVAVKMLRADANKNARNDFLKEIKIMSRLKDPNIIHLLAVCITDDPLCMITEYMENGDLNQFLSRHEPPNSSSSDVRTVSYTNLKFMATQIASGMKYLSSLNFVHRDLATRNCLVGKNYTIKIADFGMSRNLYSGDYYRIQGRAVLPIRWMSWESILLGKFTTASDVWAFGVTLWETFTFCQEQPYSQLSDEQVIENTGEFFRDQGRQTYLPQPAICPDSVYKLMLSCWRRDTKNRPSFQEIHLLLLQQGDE
# [7] = molecular target: Serine/threonine-protein kinase MRCK gamma (Homo sapiens) (UniProt Q6DT37); experiment: Binding affinity to wild-type human partial length DMPK2 (S46 to S408 residues) expressed in bacterial expression system assessed as residual binding level at 1 uM by Kinomescan method relative to control
# [8] = molecular target: Epidermal growth factor receptor (Homo sapiens) (UniProt P00533); experiment: Binding affinity to wild-type human partial length EGFR (R669 to V1011 residues) expressed in bacterial expression system assessed as residual binding level at 1 uM by Kinomescan method relative to control
# Epidermal growth factor receptor (Homo sapiens), sequence (P00533 whole entry, the tested form may be a part): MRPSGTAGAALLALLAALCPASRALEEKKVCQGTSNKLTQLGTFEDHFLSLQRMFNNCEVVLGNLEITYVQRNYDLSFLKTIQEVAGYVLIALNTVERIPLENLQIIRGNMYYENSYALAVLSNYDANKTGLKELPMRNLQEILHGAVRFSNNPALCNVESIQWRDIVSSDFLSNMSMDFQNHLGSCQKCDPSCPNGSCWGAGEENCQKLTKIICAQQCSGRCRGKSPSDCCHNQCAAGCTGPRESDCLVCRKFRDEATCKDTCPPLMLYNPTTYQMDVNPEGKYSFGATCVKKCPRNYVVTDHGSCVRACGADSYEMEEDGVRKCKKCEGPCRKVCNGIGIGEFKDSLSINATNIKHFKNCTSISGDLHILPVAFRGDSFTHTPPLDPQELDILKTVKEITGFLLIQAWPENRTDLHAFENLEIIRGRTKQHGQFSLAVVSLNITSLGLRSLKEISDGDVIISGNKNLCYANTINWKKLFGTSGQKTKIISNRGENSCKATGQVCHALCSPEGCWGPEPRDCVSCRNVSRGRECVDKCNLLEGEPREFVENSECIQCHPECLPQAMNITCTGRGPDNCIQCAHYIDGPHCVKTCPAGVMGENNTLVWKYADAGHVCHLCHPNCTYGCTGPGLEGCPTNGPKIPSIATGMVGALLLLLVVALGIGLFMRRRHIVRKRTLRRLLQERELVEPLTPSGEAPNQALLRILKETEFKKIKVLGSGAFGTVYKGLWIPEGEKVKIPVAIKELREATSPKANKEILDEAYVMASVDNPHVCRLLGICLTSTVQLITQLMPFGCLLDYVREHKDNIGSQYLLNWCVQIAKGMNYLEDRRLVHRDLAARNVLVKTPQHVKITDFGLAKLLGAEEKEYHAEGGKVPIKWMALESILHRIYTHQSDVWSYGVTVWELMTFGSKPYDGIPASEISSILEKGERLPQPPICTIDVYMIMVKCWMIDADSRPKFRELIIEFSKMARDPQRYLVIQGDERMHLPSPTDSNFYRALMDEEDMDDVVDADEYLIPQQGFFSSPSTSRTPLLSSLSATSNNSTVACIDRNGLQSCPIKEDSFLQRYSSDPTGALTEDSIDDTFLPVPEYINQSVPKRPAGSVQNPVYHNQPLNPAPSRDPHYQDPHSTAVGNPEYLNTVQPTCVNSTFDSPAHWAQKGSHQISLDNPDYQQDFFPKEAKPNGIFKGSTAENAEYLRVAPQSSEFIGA
# [9] = molecular target: Ephrin type-A receptor 2 (Homo sapiens) (UniProt P29317); experiment: Binding affinity to wild-type human partial length EPHA2 (T593 to V891 residues) expressed in bacterial expression system assessed as residual binding level at 1 uM by Kinomescan method relative to control
# [10] = molecular target: Ephrin type-B receptor 3 (Homo sapiens) (UniProt P54753); experiment: Binding affinity to wild-type human partial length EPHB3 (Q599 to T928 residues) expressed in bacterial expression system assessed as residual binding level at 1 uM by Kinomescan method relative to control
# [11] = test system: Receptor-type tyrosine-protein kinase FLT3 (Homo sapiens), P36888 [UNDEFINED MUTATION]; experiment: Binding affinity to human partial length FLT3 ITD mutant expressed in bacterial expression system assessed as residual binding level at 1 uM by Kinomescan method relative to control; how it was run: as §1
# [12] = molecular target: Rhodopsin kinase GRK1 (Homo sapiens) (UniProt Q15835); experiment: Binding affinity to wild-type human full length GRK1 (M1 to S563 residues) expressed in mammalian expression system assessed as residual binding level at 1 uM by Kinomescan method relative to control
# Rhodopsin kinase GRK1 (Homo sapiens), sequence (Q15835 whole entry, the tested form may be a part): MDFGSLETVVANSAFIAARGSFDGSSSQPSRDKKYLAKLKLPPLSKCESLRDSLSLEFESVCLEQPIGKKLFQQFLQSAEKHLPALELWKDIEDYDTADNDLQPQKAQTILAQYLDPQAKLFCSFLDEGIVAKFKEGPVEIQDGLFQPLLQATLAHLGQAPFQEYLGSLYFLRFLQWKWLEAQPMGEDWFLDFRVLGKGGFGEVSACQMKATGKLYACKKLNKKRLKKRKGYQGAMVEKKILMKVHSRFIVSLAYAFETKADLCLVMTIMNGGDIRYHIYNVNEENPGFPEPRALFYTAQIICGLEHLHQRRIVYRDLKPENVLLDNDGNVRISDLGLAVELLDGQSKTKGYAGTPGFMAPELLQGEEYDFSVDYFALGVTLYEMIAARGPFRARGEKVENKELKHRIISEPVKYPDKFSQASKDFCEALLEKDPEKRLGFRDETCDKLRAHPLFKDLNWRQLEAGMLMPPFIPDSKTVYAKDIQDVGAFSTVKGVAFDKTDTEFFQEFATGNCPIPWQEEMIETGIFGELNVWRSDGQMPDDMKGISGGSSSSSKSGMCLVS
# How it was run: (§2)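 Single-point kinome-wide KINOMEscan binding panel, test compound at 1 μM, run by the provider's standard protocol.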
# [13] = test system: Mast/stem cell growth factor receptor Kit (Homo sapiens), P10721 [UNDEFINED MUTATION]; experiment: Binding affinity to human partial length KIT V559D/V654 double mutant (Y545 to D952 residues) expressed in bacterial expression system assessed as residual binding level at 1 uM by Kinomescan method relative to control; how it was run: as §1
# [14] = molecular target: Phosphatidylinositol 4,5-bisphosphate 3-kinase catalytic subunit beta isoform (Homo sapiens) (UniProt P42338); experiment: Binding affinity to wild-type human partial length PIK3CB (P118 to S1070 residues) expressed in mammalian expression system assessed as residual binding level at 1 uM by Kinomescan method relative to control
# [15] = molecular target: Phosphatidylinositol 4-kinase beta (Homo sapiens) (UniProt Q9UBF8); experiment: Binding affinity to wild-type human full length PIK4CB (M1 to M828 residues) expressed in mammalian expression system assessed as residual binding level at 1 uM by Kinomescan method relative to control; how it was run: as §2
# [16] = molecular target: Serine/threonine-protein kinase PLK1 (Homo sapiens) (UniProt P53350); experiment: Binding affinity to wild-type human partial length PLK1 (A33 to F325 residues) expressed in mammalian expression system assessed as residual binding level at 1 uM by Kinomescan method relative to control
# [17] = molecular target: RAF proto-oncogene serine/threonine-protein kinase (Homo sapiens) (UniProt P04049); experiment: Binding affinity to wild-type human partial length RAF1 (I330 to T640 residues) expressed in bacterial expression system assessed as residual binding level at 1 uM by Kinomescan method relative to control
# [18] = molecular target: Ribosomal protein S6 kinase alpha-5 (Homo sapiens) (UniProt O75582); experiment: Binding affinity to wild-type human partial length C-terminal RPS6KA5 kinase domain 2 (V390 to T718 residues) expressed in bacterial expression system assessed as residual binding level at 1 uM by Kinomescan method relative to control
# [19] = molecular target: Ribosomal protein S6 kinase alpha-3 (Homo sapiens) (UniProt P51812); experiment: Binding affinity to wild-type human partial length N-terminal RSK2 kinase domain 1 (M1 to D394 residues) expressed in mammalian expression system assessed as residual binding level at 1 uM by Kinomescan method relative to control
# [20] = molecular target: NUAK family SNF1-like kinase 2 (Homo sapiens) (UniProt Q9H093); experiment: Binding affinity to wild-type human partial length SNARK (P22 to A333 residues) expressed in mammalian expression system assessed as residual binding level at 1 uM by Kinomescan method relative to control
# [21] = molecular target: SRSF protein kinase 1 (Homo sapiens) (UniProt Q96SB4); experiment: Binding affinity to wild-type human full length SRPK1 (M1 to S655 residues) expressed in bacterial expression system assessed as residual binding level at 1 uM by Kinomescan method relative to control; how it was run: as §2
# SRSF protein kinase 1 (Homo sapiens), sequence (Q96SB4 whole entry, the tested form may be a part): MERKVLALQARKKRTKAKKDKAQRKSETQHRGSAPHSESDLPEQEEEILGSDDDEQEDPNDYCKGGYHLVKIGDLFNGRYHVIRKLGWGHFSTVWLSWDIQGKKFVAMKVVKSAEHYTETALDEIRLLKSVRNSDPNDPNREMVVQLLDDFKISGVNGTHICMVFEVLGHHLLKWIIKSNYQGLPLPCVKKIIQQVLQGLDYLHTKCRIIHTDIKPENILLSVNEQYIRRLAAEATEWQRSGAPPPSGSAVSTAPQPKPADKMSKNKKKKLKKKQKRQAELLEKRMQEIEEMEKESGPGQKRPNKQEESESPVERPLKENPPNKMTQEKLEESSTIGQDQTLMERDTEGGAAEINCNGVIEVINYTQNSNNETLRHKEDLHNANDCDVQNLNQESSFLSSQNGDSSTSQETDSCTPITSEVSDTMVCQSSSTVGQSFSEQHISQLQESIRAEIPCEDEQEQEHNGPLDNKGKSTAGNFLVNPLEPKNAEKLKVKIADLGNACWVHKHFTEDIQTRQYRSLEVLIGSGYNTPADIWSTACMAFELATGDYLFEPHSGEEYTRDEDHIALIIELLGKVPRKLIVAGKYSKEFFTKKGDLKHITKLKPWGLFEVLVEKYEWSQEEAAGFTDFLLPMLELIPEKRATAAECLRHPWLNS
# [22] = molecular target: STE20/SPS1-related proline-alanine-rich protein kinase (Homo sapiens) (UniProt Q9UEW8); experiment: Binding affinity to wild-type human partial length STK39 (P43 to I357 residues) expressed in mammalian expression system assessed as residual binding level at 1 uM by Kinomescan method relative to control
# [23] = molecular target: Serine/threonine-protein kinase TAO3 (Homo sapiens) (UniProt Q9H2K8); experiment: Binding affinity to wild-type human partial length TAOK3 (M1 to T316 residues) expressed in mammalian expression system assessed as residual binding level at 1 uM by Kinomescan method relative to control
# Serine/threonine-protein kinase TAO3 (Homo sapiens), sequence (Q9H2K8 whole entry, the tested form may be a part): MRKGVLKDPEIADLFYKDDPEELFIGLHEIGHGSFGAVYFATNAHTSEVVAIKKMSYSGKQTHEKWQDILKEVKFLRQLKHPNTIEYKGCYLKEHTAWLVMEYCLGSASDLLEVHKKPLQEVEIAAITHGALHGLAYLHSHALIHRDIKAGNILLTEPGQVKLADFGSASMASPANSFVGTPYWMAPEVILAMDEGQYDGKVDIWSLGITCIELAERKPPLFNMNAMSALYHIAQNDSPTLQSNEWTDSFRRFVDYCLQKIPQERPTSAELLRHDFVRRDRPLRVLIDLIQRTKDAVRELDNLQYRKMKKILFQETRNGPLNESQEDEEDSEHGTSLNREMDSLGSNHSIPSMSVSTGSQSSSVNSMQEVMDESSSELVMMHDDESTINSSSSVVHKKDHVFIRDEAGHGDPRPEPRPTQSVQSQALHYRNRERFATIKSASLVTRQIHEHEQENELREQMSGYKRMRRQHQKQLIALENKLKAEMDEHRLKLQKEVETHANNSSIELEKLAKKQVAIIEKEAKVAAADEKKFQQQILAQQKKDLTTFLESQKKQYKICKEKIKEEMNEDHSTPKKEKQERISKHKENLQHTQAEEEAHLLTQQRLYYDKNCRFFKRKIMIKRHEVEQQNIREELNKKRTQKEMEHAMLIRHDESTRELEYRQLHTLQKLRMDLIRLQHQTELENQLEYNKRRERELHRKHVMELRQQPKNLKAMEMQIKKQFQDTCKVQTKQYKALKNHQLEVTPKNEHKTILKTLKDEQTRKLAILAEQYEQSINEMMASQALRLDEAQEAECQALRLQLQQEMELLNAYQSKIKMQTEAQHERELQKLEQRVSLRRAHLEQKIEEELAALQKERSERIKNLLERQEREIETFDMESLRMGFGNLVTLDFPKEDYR
smiles,measurement,setting,value
C=CC(=O)Nc1cc(Nc2ncc(Cl)c(Nc3ccccc3S(=O)(=O)C(C)C)n2)c(OC)cc1N(C)CCN(C)C,Activity,[1],50%
same,Activity,[2],0.4%
same,Activity,[3],99%
same,Activity,[4],6.9%
same,Activity,[5],92%
same,Activity,[6],77%
same,Activity,[7],91%
same,Activity,[8],0%
same,Activity,[9],75%
same,Activity,[10],63%
same,Activity,[11],7.6%
same,Activity,[12],28%
same,Activity,[13],57%
same,Activity,[14],100%
same,Activity,[15],69%
same,Activity,[16],83%
same,Activity,[17],88%
same,Activity,[18],64%
same,Activity,[19],1.7%
same,Activity,[20],1.2%
same,Activity,[21],28%
same,Activity,[22],20%
same,Activity,[23],0.15%
